# High-throughput results from PubChem.
# SIRT5 block = SIRT5 desuccinylase inhibitors, primary screen, biochemical, fluorescence imaging, single point, set 5. NAD-dependent protein deacylase sirtuin-5, mitochondrial (Homo sapiens), Q9NXA8. Purified SirT5, succinyl-peptide AMC, trypsin-coupled fluorescence. inhibition, % at 15 µM. 1.1% of 330,000 active; in the data active = inhibition above about 15%
# Target sequence (Q9NXA8 whole entry, looked up): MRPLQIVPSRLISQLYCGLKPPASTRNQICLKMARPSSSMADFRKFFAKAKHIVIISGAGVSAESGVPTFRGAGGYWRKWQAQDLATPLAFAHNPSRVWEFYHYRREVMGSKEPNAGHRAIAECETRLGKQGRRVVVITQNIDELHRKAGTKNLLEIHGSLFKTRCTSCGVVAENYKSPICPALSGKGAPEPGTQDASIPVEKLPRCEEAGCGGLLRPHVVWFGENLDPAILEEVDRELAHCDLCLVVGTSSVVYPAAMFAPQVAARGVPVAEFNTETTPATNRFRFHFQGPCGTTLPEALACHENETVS
# rRNA inh HTS = reduced GFP signal of wild-type E. coli, primary screen, bacterial rRNA inhibitor project, GFP/RFP fluorescence, OD600, single point; E. coli WT GFP vs humanized-ribosome RFP mutants, 24 h; stronger effect = lower value; DMSO median 0, no signal -100; 1.6% of 350,000 active; AID 720706, 2013; GFP signal change (wild-type ribosome), % (test concentration not listed);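 active = significant combined selectivity score with lowered wild-type GFP, culture density cut under 30%, mutant RFP and density less affected; inactive = any of these conditions unmet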
# S100A4 inh HTS = inhibitors of S100A4-myosin IIA peptide binding, primary screen, biochemical, fluorescence polarization, TAMRA-MyoIIA peptide; Protein S100-A4 (Homo sapiens), P26447; inhibition, % at 10.7 µM; 0.14% of 360,000 active;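 active = mean inhibition of at least 70% across replicates, with every replicate also reaching that level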
# Target sequence (P26447 whole entry, looked up): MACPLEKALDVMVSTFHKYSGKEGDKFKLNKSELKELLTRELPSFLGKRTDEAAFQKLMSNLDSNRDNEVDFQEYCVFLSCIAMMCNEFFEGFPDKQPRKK
#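 Test system – S100A4 monomer (human) · Compound – single-point compound testing · Schedule – 5 min incubation before reading · Probe or stimulus – TAMRA-labelled myosin IIA heavy-chain peptide probe, 5 nM · Benchmarks – neutral control DMSO, positive control TFP · Medium – Calcium-containing HEPES buffer, pH 7.2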
# F508del corr = F508del CFTR correction, initial screen, CFBE line, single point. CFBE cells, YFP halide quenching; stimulated with forskolin plus potentiator P3; % fluorescence drop versus neutral controls. activity (quench increase), % at 7.58 µM. 0.36% of 350,000 active. AID 720511, 2013;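 active = mean added fluorescence quench of at least 8% versus neutral control, with both replicates also reaching 8%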;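 also: cells transiently co-express mutant CFTR-F508del with the halide-sensitive YFP; corrector assay measuring rescue of mutant channel to the surface after 24 h compound exposure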
# ERAP1 HTS inh = human ERAP1 aminopeptidase inhibitors, primary screen, biochemical, single point, plate reader | inhibition, % at 10.7 µM | 0.15% of 340,000 active | recombinant ERAP1, Leu-AMC fluorescence, 60 min;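 active = mean replicate inhibition of at least 30%, or all replicates individually reaching that 30% level; inactive = mean below 30% and not every replicate reaching it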;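 also: 0% = neutral control wells and 100% = L-leucinethiol positive control wells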
# * marks the source's active call; other numbers are inactive results; . = no result given. Rows were chosen to be rich in hits. Some 3.1% of all compounds tested hit in one or more screens of this group.
SMILES,SIRT5 block,rRNA inh HTS,S100A4 inh HTS,F508del corr,ERAP1 HTS inh
CC(C(=O)NC1C=CS(=O)(=O)C1)N1C(=O)/C(=C\c2ccccc2)SC1=S (stereo not given),-1,-16*,-2,3,2
CC(C)C(=O)N1CCN(c2nc3ccc(Cl)cc3s2)CC1,2,-35*,-8,1,0
Nc1ccc(-c2c3ccc(=O)cc-3oc3cc(O)ccc23)cc1C(=O)O,19*,88,9,8.8*,13
C[C@@H]1CN([C@@H](C)CO)C(=O)Cc2cc(NS(=O)(=O)c3cn(C)cn3)ccc2O[C@H]1CN(C)Cc1ccc(C(=O)Nc2ccccc2N)cc1,7,0,-7,-2,1
Cc1ccnc(Nc2nc(-c3ccc(Cl)cc3)cs2)c1,-1,10,-1,8,0
COc1ccc(S(=O)(=O)Nc2ccc3c(c2)C(=O)N([C@H](C)CO)C[C@@H](C)[C@H](CN(C)S(=O)(=O)c2ccc(Cl)cc2)OCCCC[C@H](C)O3)cc1,20*,0,-7,-4,-1
COc1ccc(CN(C)C[C@H]2Oc3ccc(NC(=O)NC4CCCCC4)cc3C(=O)N([C@@H](C)CO)C[C@@H]2C)cc1,-5,9,-16,-1,1
C[C@@H]1CN([C@@H](C)CO)C(=O)c2cc(NS(=O)(=O)c3ccc(Cl)cc3)ccc2O[C@@H](C)CCCCO[C@H]1CN(C)Cc1ccc(C(F)(F)F)cc1,9,-2,15,3,0
COc1cc(OC)cc(-c2cc3nc4c(c(N5CCN(c6ncccn6)CC5)n3n2)CCCC4)c1,-3,10,6,-1,3
CCOC(=O)c1ccccc1NC(=O)COC(=O)CCCOc1ccccc1,-3,0,-3,0,-5
O=C(Nc1ccc2c(c1)[C@H]1C[C@@H](CC(=O)N3CCc4ccccc4C3)O[C@@H](CO)[C@H]1O2)Nc1ccccc1F,1,-3,0,-2,0
COC(=O)C[C@@H]1CC[C@H]2[C@@H](COc3ccc(NC(=O)c4cnccn4)cc3C(=O)N2C)O1,-1,2,12,2,-1
CC(=O)Nc1cccc(-c2ccnc3c2CC(C)(C(=O)Nc2ccc4c(c2)OCO4)O3)c1 (stereo not given),-1,-22,-1,10*,3
Cc1ccc(NC(=O)c2ccc([N+](=O)[O-])o2)cc1S(=O)(=O)N1CCOCC1,2,-23*,-6,.,10
O=C(CN1CCOCC1)NCC[C@@H]1CC[C@@H](NC(=O)Nc2ccc(F)cc2)[C@H](CO)O1,16*,0,5,1,-3
O=C(C[C@@H]1C[C@H]2c3cc(NC(=O)Nc4ccccc4F)ccc3O[C@H]2[C@H](CO)O1)NCC1CC1,22*,-6,8,-4,4
NNc1nc2c(F)cc(F)cc2s1,0,-25*,-4,-1,2
CCOC(=O)N1CCN(C(=O)CCn2nc(-c3ccccc3)ccc2=O)CC1,-1,3,1,1,-1
O=C(C[C@H]1C=C[C@H](NS(=O)(=O)c2ccc(F)cc2)[C@@H](CO)O1)NC1CCCCC1,0,-1,1,0,6
C=CCn1c(C)nnc1SCC(=O)Nc1ccc2c(c1)OCCO2,.,11,2,-3,1
COc1cccc(/C=C(\C#N)c2nc3ccccc3[nH]2)c1OCC(=O)O,102*,2,-8,-1,-4
O=C(C[C@H]1CC[C@H]2[C@@H](COC[C@@H](O)CN2Cc2ccc(F)cc2)O1)NCCc1ccccc1,-3,-6,10,-1,1
O=C1NN(c2ccccc2)C(=O)/C1=C\c1ccc(-c2cc([N+](=O)[O-])ccc2O)o1,18*,3,-5,2,0
O=C1CCC(CCc2nc3ccccc3[nH]2)(c2ccccc2)C(=O)N1 (stereo not given),.,-6,19,11*,1
COc1cc2c(-c3ccccc3)c(C)oc2cc1/C=N/NC(N)=S,-5,7,-1,8.1*,.
SMILES,SIRT5 block,rRNA inh HTS,S100A4 inh HTS,F508del corr,ERAP1 HTS inh
COc1ccc(S(=O)(=O)N(C)C[C@@H]2OCCCC[C@H](C)Oc3ccc(NS(=O)(=O)c4ccc(C)cc4)cc3C(=O)N([C@@H](C)CO)C[C@@H]2C)cc1,20*,3,-5,0,-2
Cc1ccc(OCCSc2nc3ccccc3n2CCC(=O)O)cc1,21*,-1,6,2,-2
CCc1nc(C)cc2c1sc1ccccc12,0,-7,-2,2,.
Cc1noc(C)c1S(=O)(=O)Nc1ccc2c(c1)C(=O)N([C@H](C)CO)C[C@@H](C)[C@H](CN(C)S(=O)(=O)c1cccs1)OCCCC[C@@H](C)O2,.,2,.,-1,.
CNC[C@H]1OCCCC[C@@H](C)Oc2ccc(NC(=O)c3ccncc3)cc2C(=O)N([C@@H](C)CO)C[C@H]1C,4,3,1,0,0
COc1cc(C2C3=C(COC3=O)Oc3cc4c(cc32)OCO4)ccc1OC(C)=O (stereo not given),1,7,-3,4,-1
Fc1ccc(NC(=S)NCc2cccnc2)cc1,2,8,2,0,-3
COc1ccc(S(=O)(=O)Nc2ccc3c(c2)C(=O)N([C@@H](C)CO)C[C@H](C)[C@H](CN(C)S(=O)(=O)c2ccc(Cl)cc2)OCCCC[C@H](C)O3)cc1,-1,0,-3,-1,1
COc1ccccc1-c1ccc2c(c1)O[C@H](CN(C)S(=O)(=O)c1ccc(F)cc1)[C@H](C)CN([C@@H](C)CO)S2(=O)=O,18*,0,-4,4,-2
C[C@@H]1CCCCO[C@@H](CN(C)C(=O)Nc2cccc3ccccc23)[C@@H](C)CN([C@H](C)CO)C(=O)c2cc(NS(=O)(=O)c3cn(C)cn3)ccc2O1,.,3,.,0,.
CN1CCN(C(=O)C[C@H]2CC[C@H]3[C@@H](COC[C@H](O)CN3C(=O)C3CC3)O2)CC1,-7,-2,0,-1,2
